For data set [1], the target named is T1, Vitamin D3 receptor (Homo sapiens) (UniProt P11473).
T1 sequence (whole entry): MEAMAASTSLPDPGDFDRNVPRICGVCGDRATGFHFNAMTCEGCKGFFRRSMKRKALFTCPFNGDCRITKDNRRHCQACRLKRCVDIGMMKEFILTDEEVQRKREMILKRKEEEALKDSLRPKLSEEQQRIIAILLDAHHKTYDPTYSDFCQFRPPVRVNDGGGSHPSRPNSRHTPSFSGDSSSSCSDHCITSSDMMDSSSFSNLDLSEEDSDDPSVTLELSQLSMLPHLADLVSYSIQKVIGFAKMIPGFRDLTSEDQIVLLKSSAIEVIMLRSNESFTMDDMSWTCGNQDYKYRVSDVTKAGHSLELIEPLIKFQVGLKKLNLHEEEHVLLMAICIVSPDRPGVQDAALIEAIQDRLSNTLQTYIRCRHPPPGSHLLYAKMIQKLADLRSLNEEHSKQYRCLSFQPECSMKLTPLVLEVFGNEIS
Briefly: Effect on VDR activity in GeneBLAzer VDR-UAS-bla HEK 293T cells by fluorescence based analysis. In kind it is cell-based. In outline: (§1)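 Run in agonistic mode (compound alone) or antagonistic mode (compound plus an agonist). Each concentration tested in quadruplicate, at least three times. % activation or % inhibition plotted against concentration, with EC50 or IC50 derived from a sigmoidal dose–response fit.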

Another data set concerns HEK-293T. Briefly: Cytotoxicity against HEK293T cells assessed as reduction in cell viability measured after 24 to 72 hrs by celltiter-glo luminescent cell viability assay. The data set is classed as toxicity, cell-based. To be noted: human, time 24-72 hrs. The gist of the method:
(§2)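 Cells seeded at 2,500 per well for 1-day or 5,000 per well for 3-day exposure. Viability read by CellTiter-Glo luminescence. Staurosporine (56 μM) set as 100% cytotoxicity. Each concentration run in quadruplicate, at least three times. % cytotoxicity plotted and fitted to a sigmoidal dose–response curve. Means and SDs from three independent experiments.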

Data set [2] deals with T2, Nuclear receptor subfamily 1 group I member 2 (Mus musculus, UniProt O54915).
T2 sequence (O54915 whole entry): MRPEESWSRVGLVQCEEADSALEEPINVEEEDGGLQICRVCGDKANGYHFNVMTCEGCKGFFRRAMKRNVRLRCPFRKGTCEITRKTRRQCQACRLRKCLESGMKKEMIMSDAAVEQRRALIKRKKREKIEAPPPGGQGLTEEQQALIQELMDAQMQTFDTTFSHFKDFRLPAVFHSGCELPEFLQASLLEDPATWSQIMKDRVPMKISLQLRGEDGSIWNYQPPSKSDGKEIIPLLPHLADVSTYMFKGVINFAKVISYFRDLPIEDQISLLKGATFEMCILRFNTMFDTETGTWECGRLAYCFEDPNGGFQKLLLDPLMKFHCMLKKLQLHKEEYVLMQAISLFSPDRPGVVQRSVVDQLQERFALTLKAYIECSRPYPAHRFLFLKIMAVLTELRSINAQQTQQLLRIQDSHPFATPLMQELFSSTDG
Description: Effect on mouse PXR activity by luciferase reporter assay. The gist of the method: as §1

Data set [3] concerns the target T3, PXR (NR1I2) ligand binding domain (Homo sapiens, UniProt O75469).
T3 sequence (O75469 whole entry): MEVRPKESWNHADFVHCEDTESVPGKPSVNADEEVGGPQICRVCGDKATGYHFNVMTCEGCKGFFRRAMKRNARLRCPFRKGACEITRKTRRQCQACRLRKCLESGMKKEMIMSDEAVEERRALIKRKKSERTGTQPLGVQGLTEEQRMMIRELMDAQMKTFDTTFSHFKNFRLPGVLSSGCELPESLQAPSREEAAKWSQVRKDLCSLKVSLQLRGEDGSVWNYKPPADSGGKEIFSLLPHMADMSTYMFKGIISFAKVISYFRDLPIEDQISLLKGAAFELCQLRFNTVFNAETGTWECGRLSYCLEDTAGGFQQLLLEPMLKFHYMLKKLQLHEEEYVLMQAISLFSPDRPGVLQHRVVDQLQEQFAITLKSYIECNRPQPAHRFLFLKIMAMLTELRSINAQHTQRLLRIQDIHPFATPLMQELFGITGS
Briefly: Inhibition of BODIPY FL vindoline binding to recombinant human GST-tagged PXR LBD (111 to 434 residues) expressed in baculovirus infected insect cells at 10 uM incubated for 1 mins under shaking condition followed by 60 mins under dark condition by TR-FRET assay relative to control. To be noted: probe BODIPY FL vindoline, time 61 min.

Data set [4] relates to HepG2. Briefly: Cytotoxicity against human HepG2 cells assessed as reduction in cell viability measured after 24 to 72 hrs by celltiter-glo luminescent cell viability assay. In kind it is toxicity, cell-based. To be noted: time 24-72 hrs. The gist of the method:
as §2

The target of data set [5] is T4, Nuclear receptor subfamily 1 group I member 2 (Homo sapiens, UniProt O75469).
T4 sequence (O75469 whole entry): T3 sequence (O75469 whole entry)
Briefly: Agonist activity at human PXR in human HepG2 cells co-expressing luciferase gene under control of CYP3A4 promoter assessed as transcriptional activation at 30 uM incubated for 24 hrs by luminescence based analysis. The data set is classed as cell-based. The conditions noted are these: hepg2, 24 h.

In the next data set the test system is HepaRG. Description: Cytotoxicity against human HepaRG cells assessed as reduction in cell viability measured after 24 to 72 hrs by celltiter-glo luminescent cell viability assay. In kind it is toxicity, cell-based. To be noted: time 24-72 hrs. In outline: as §2
For another data set, the target named is T5, PXR (NR1I2) (Homo sapiens, UniProt O75469).
T5 sequence (O75469 whole entry): T3 sequence (O75469 whole entry)
Description: Inverse agonist activity at human PXR in human HepG2 cells co-expressing luciferase gene under control of CYP3A4 promoter assessed as inhibition in receptor basal activity at 10 uM incubated for 24 hrs by luminescence based analysis relative to control. In kind it is cell-based.

Data set [6] has as its target T6, Bile acid receptor (Homo sapiens) (UniProt Q96RI1).
T6 sequence (whole entry): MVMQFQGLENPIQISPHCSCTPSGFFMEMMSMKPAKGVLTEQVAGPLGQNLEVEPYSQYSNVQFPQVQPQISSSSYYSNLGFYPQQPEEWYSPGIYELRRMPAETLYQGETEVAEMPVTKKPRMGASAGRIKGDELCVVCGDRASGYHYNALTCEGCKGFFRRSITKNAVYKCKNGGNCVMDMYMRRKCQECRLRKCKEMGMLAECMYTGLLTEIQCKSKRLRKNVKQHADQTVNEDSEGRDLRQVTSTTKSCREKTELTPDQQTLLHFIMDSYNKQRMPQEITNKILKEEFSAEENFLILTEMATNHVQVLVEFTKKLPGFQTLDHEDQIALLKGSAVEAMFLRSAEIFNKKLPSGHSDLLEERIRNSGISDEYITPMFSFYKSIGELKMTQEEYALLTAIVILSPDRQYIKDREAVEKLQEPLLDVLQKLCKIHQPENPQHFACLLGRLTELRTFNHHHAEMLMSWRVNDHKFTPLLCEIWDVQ
Description: Effect on FXR activity in GeneBLAzer FXR-UAS-bla HEK 293T cells by fluorescence based analysis. In kind it is cell-based. In outline:
as §1

Data set [7] deals with HepG2. Briefly: Effect on CAR activity in human HepG2 cells co-expressing luciferase gene under control of CYP3A4 promoter by luciferase reporter assay. The data set is classed as cell-based.
The nature of data set [8]: Cytotoxicity against […] Hepa1-6 cells assessed as reduction in cell viability measured after 24 to 72 hrs by celltiter-glo luminescent cell viability assay. The data set is classed as toxicity, cell-based. To be noted: time 24-72 hrs. In outline:
as §2

For data set [9], the target named is T7, Oxysterols receptor LXR-alpha (Homo sapiens) (UniProt Q13133).
T7 sequence (whole entry): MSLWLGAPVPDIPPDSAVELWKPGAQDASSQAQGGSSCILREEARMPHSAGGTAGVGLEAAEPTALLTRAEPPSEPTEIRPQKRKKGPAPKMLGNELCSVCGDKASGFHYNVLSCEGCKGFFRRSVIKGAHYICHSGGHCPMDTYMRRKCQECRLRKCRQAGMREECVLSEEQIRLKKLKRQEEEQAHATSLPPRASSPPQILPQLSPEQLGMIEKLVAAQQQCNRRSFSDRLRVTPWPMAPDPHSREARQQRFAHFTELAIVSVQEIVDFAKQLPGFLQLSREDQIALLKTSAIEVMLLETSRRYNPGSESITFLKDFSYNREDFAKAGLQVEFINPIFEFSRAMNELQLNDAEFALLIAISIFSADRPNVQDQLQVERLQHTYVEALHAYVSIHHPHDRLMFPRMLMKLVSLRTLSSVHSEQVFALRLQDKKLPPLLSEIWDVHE
Description: Effect on LXRalpha activity in GeneBLAzer LXRalpha-UAS-bla HEK 293T cells by fluorescence based analysis. In kind it is cell-based. In outline:
as §1

The target in data set [10] is T4, Nuclear receptor subfamily 1 group I member 2. Briefly: Inhibition of BODIPY FL vindoline binding to recombinant human GST-tagged PXR LBD (111 to 434 residues) expressed in baculovirus infected insect cells incubated for 1 mins under shaking condition followed by 60 mins under dark condition by TR-FRET assay.
The target is the same in data set [11]. Briefly: Inverse agonist activity at human PXR in human HepG2 cells co-expressing luciferase gene under control of CYP3A4 promoter assessed as inhibition in receptor basal activity at 30 uM incubated for 24 hrs by luminescence based analysis. The conditions noted are these: hepg2, 24 h.

Calls of active or inactive are those of the source. The calls are words filed in the database; no cut-off is given here.

Regarding `CCC[C@H](C)Oc1ccc(C(C)(C)C)cc1NC(=O)c1nnn(-c2cc(OC)ccc2OC)c1C`, the result (in data set [1]; in data set [6]; in the data set with HepG2 [7]; in data set [9]) was inactive. For the same molecule, the Activity result was “Non-Toxic” with HEK-293T; “Not Active” in data set [2]; “Non-Toxic” with HepG2 [4]; “Not Active” in data set [5]; “Non-Toxic” in the data set on HepaRG; “Non-Toxic” in data set [8]. Moreover, the inhibition at 1.017 h, 10 µM in data set [3] was 87%. Besides, on PXR (NR1I2), the inhibition at 24 h, 10 µM came out at 125%.

For the molecule `CCC[C@H](C)Oc1ccc(C(C)(C)C)cc1NC(=O)c1nnn(-c2cc(C)ccc2OC)c1C`, the result (in data set [1]; in data set [6]; in the data set with HepG2 [7]; in [9]) was inactive. For the same molecule, the Activity entry in the data set on HEK-293T was “Non-Toxic”; in [2] it was “Not Active”; in the data set with HepG2 [4], “Non-Toxic”; in data set [5], “Not Active”; with HepaRG it was “Non-Toxic”; in data set [8], “Non-Toxic”. Besides, in data set [3], the inhibition at 1.017 h, 10 µM is 90%. Moreover, the IC50 in data set [10] was determined as 4 nM. Further, the INH result in [11] is recorded as “Not Active”.

Source of the values: ChEMBL document CHEMBL5236619, “Design and Optimization of 1H-1,2,3-Triazole-4-carboxamides as Novel, Potent, and Selective Inverse Agonists and Antagonists of PXR” (J Med Chem, 2022).
